Laboratory results as given in ChEMBL document CHEMBL4028870, “Controlling Plasma Stability of Hydroxamic Acids: A MedChem Toolbox” (J Med Chem, 2017).

Tests used:
[1] = Half life in human plasma at 10 uM up to 360 mins by LC-MS/MS analysis; assay type: ADME, cell-free
Method in brief: (§1)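 Plasma incubated in duplicate at 37 °C with 10 µM test compound (1% methanol; from 1 mM methanol stock). Samples taken at 0, 15, 30, 60, 120, 240 and 360 min and quenched with 9 volumes of ice-cold methanol containing 500 nM internal standard, then centrifuged. Analyte/IS area ratios were quantified by LC-MS/MS as % remaining versus T0. t1/2 = −0.693/k, with k from the slope of log % remaining versus time.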

[2] = Half life in rat plasma at 10 uM up to 360 mins by LC-MS/MS analysis; assay type: ADME, cell-free; method in brief: as §1
Plasma [3] = test: Stability in rat plasma at 10 uM up to 360 mins in presence of EDTA by LC-MS/MS analysis; assay type: ADME, cell-free; conditions: 6 h
Method in brief: (§2)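 Rat plasma incubated in duplicate at 37 °C with 10 µM test compound (1% methanol), plus either 1 mM DTNB (11) or 0.5 mM EDTA (12). Duplicate controls used methanol in place of the inhibitor. Samples taken from 0 to 360 min and quenched with 9 volumes of cold methanol containing internal standard. Remaining compound measured by LC-MS/MS relative to T0.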

[4] = Half life in human liver microsomes at 10 uM up to 120 mins by LC-MS/MS analysis; assay type: ADME, microsome
[5] = Half life in rat liver microsomes at 1 uM up to 120 mins by LC-MS/MS analysis; assay type: ADME, microsome
Method in brief: (§3)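 Run under non-oxidative conditions, in duplicate at 37 °C: 1 µM test compound (1% methanol) with 1 mg/mL rat liver or rat intestinal microsomal protein. Samples taken at 0, 15, 30, 60 and 120 min and quenched with 4 volumes of cold methanol or acetonitrile containing 200 nM internal standard. Triplicate controls used denatured microsomes. LC-MS/MS gave % remaining versus T0; t1/2 = −0.693/k.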

Liver carboxylesterase 1 [6] = target: T1, Liver carboxylesterase 1 (Mus musculus, UniProt Q8VCC2); test: Drug metabolism assessed as mouse CES1-mediated compound hydrolysis after 6 hrs; assay type: ADME
T1 sequence (Q8VCC2 whole entry): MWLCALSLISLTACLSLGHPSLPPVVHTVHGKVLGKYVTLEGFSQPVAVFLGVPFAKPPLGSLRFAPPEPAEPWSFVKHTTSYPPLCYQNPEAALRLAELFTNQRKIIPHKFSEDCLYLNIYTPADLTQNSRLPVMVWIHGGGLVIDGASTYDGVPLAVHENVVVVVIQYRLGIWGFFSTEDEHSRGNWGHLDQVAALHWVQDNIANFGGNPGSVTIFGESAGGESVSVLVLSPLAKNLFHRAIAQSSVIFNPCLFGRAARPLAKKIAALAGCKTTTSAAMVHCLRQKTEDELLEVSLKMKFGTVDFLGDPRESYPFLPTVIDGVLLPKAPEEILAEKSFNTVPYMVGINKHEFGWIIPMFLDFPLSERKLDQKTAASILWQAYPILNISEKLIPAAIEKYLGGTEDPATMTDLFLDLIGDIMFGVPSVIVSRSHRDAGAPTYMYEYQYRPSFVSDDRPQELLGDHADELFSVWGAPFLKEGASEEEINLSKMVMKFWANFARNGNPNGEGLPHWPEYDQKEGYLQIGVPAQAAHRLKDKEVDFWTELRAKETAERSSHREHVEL

Liver carboxylesterase 1 [7] = target: T2, Liver carboxylesterase 1 (Homo sapiens, UniProt P23141); test: Drug metabolism assessed as human CES1-mediated compound hydrolysis after 6 hrs; assay type: ADME
T2 sequence (P23141 whole entry): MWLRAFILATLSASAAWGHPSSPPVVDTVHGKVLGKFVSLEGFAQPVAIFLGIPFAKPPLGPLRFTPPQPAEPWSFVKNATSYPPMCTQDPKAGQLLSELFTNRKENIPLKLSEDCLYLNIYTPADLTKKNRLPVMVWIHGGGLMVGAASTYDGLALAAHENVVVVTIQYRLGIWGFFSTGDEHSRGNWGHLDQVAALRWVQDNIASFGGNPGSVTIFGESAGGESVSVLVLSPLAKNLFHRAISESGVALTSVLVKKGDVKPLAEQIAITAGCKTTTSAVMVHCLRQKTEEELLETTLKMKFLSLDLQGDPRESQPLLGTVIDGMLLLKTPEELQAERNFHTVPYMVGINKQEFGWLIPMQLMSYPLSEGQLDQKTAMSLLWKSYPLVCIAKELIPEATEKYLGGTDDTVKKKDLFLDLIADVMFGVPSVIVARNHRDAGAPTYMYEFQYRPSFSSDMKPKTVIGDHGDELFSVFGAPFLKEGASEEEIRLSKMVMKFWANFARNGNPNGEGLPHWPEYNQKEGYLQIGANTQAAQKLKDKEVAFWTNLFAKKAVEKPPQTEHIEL

[8] = Half life in rat intestinal microsomes at 1 uM up to 120 mins by LC-MS/MS analysis; assay type: ADME, Intestine, Microsome; method in brief: as §3
Plasma [9] = test: Stability in rat plasma at 10 uM up to 360 mins in presence of DTNB by LC-MS/MS analysis; assay type: ADME, cell-free; conditions: 6 h; method in brief: as §2

| half-life at 10 µM [1] [h] | half-life at 10 µM [2] [h] | Stability (Plasma [3]) | Compound | other results |
| --- | --- | --- | --- | --- |
| > 6 | > 6 |  | O=C(NO)C1(C(=O)NCc2ccccc2)CC1 |  |
|  |  | Unstable | O=C(NO)C(Cc1ccccc1)C(=O)NCc1ccc(F)cc1 (centres undefined) |  |
|  |  |  | CCOC(=O)[C@H](CCc1ccccc1)N[C@@H](C)C(=O)N1[C@H](C(=O)O)C[C@H]2CCCC[C@@H]21 [TRANDOLAPRIL] | half-life at 10 µM [4]: 0.333 h; half-life at 1 µM [5]: 0.117 h |
| > 6 | 3.6 | Unstable | O=C(CNCc1ccccc1)NO |  |
| > 6 | 0.7 | Unstable | O=C(NO)C1Cc2ccccc2CN1S(=O)(=O)c1ccccc1 (centres undefined) |  |
| > 6 | 2.1 | Unstable | O=C(CCNCc1ccccc1)NO |  |
| > 6 | 1.8 | Unstable | O=C(NO)[C@H](Cc1ccccc1)NCc1ccccc1 |  |
| > 6 | 0.05 |  | O=C(CCCC1CCCCC1)NO | Drug metabolism (Liver carboxylesterase 1 [6]): Metabolite_Detected; Drug metabolism (Liver carboxylesterase 1 [7]): Metabolite_Detected |
| > 6 | 3.3 | Unstable | O=C(NO)C(Cc1ccccc1)C(=O)NCc1ccncc1 (centres undefined) |  |
| > 6 | > 6 |  | O=C(/C=C/c1ccc(-c2ccccc2)cc1)NO |  |
| > 6 | > 6 |  | CC(C(=O)NO)C(=O)NCc1ccc(F)cc1 (centres undefined) |  |
| > 6 | > 6 |  | O=C(NO)C(CCc1ccccc1)S(=O)(=O)c1ccccc1 (centres undefined) |  |
| > 6 | > 6 |  | CC(C)[C@H](C(=O)NO)N(Cc1ccccc1)S(=O)(=O)c1ccccc1 |  |
| > 6 | > 6 |  | CC(C(=O)NO)C(=O)NCc1ccccc1 (centres undefined) |  |
| > 6 | > 6 |  | O=C(C=C(c1ccccc1)c1ccccc1)NO | Drug metabolism (Liver carboxylesterase 1 [6]): Metabolite_Detected; Drug metabolism (Liver carboxylesterase 1 [7]): Metabolite_Detected |
|  |  |  | CC(=O)Oc1cc2c(s1)CCN(C(C(=O)C1CC1)c1ccccc1F)C2 (centres undefined) [PRASUGREL] | half-life at 1 µM [8]: 0.0167 h |
| > 6 | 4.5 | Unstable | O=C(CCCCCc1ccccc1)NO |  |
| > 6 | 0.5 | Unstable | O=C(CNCCc1ccccc1)NO |  |
| > 6 | > 6 |  | O=C(N[C@@H](CO)C(=O)NO)c1ccc(-c2ccccc2)cc1 |  |
| > 6 | > 6 |  | CC(C)(C(=O)NO)C(=O)NCc1ccccc1 |  |
| > 6 | > 6 |  | O=C(CCCCCCc1ccccc1)NO |  |
| > 6 | 1.5 | Unstable | CC(Cc1ccccc1)(C(=O)NO)C(=O)NCc1ccccc1 (centres undefined) |  |
| > 6 | > 6 |  | O=C(CC(=O)NCc1ccccc1)NO |  |
| > 6 | > 6 |  | CCCCc1nc2cc(/C=C/C(=O)NO)ccc2n1CCN(CC)CC [PRACINOSTAT] |  |
| > 6 | > 6 |  | C[C@H](NCc1ccccc1)C(=O)NO |  |
| > 6 | > 6 |  | O=C(/C=C/c1ccc(S(=O)(=O)Nc2ccccc2)cc1)NO |  |

| half-life at 10 µM [1] [h] | half-life at 10 µM [2] [h] | Stability (Plasma [3]) | Compound | other results |
| --- | --- | --- | --- | --- |
|  |  | Unstable | O=C(CCc1ccccc1)NO | Drug metabolism (Liver carboxylesterase 1 [6]): Metabolite_Detected; Drug metabolism (Liver carboxylesterase 1 [7]): Metabolite_Detected; half-life at 1 µM [5]: 0.25 h; half-life at 1 µM [8]: > 6 h |
| > 6 | 0.58 | Unstable | O=C(CNC(=O)c1ccccc1)NO |  |
| > 6 | 0.8 | Unstable | O=C(NO)C(Cc1ccccc1)C(=O)NCc1ccccc1 (centres undefined) | Drug metabolism (Liver carboxylesterase 1 [6]): Metabolite_Detected; Drug metabolism (Liver carboxylesterase 1 [7]): Metabolite_Detected |
| > 6 | 2.5 | Unstable | O=C(CCNC(=O)c1ccccc1)NO |  |
| > 6 | > 6 |  | O=C(CC(=O)Nc1ccccc1)NO |  |
| > 6 | > 6 |  | CC(CCc1ccccc1)C(=O)NO (centres undefined) |  |
| > 6 | 4.5 | Unstable | O=C(NO)C(Cc1ccncc1)C(=O)NCc1ccccc1 (centres undefined) |  |
| > 6 | > 6 |  | O=C(NO)[C@@H](Cc1ccccc1)N(Cc1ccccc1)S(=O)(=O)c1ccccc1 |  |
| > 6 | > 6 |  | CS(=O)(=O)C(CCc1ccccc1)(Cc1ccccc1)C(=O)NO (centres undefined) |  |
| > 6 | > 6 |  | O=C(CC1CCCCC1)NO |  |
| > 6 | 0.29 | Unstable | O=C(CNC(=O)Cc1ccccc1)NO |  |
| > 6 | > 6 |  | O=C(NO)C(CCc1ccccc1)Cc1ccccc1 (centres undefined) |  |
| 2.4 | 0.43 |  | O=C(CCC(=O)Nc1ccccc1)NO | Drug metabolism (Liver carboxylesterase 1 [6]): Metabolite_Detected; Drug metabolism (Liver carboxylesterase 1 [7]): Metabolite_Detected |
| > 6 | > 6 |  | O=C(CC(=O)NCc1ccc(F)cc1)NO |  |
| > 6 | > 6 |  | O=C(/C=C/c1ccc(Cl)cc1Cl)NO [CINNAMIC ACID HYDROXAMATE] |  |
| > 6 | > 6 |  | O=C(CC12CC3CC(CC(C3)C1)C2)NO |  |
| > 6 | 0.9 to 0.93 | Unstable | O=C(CCCCc1ccccc1)NO |  |
| > 6 | 0.5 |  | O=C(CCC12CC3CC(CC(C3)C1)C2)NO | Stability (Plasma [9]): Unstable |
| > 6 | > 6 |  | O=C(NO)C1(NS(=O)(=O)c2ccccc2)CCOCC1 |  |
| > 6 | 0.4 | Unstable | O=C(NCC(C(=O)NO)N1CCCCC1)c1ccccc1 (centres undefined) |  |
| > 6 | 0.1 | Unstable | O=C(NO)[C@H](Cc1ccccc1)NS(=O)(=O)c1ccccc1 |  |
| > 6 | > 6 |  | CC(CCc1ccccc1)(C(=O)NO)S(=O)(=O)c1ccccc1 (centres undefined) |  |
|  |  | Unstable | CC(Cc1ccccc1)(C(=O)NO)C(=O)NCc1ccc(F)cc1 (centres undefined) |  |
| > 6 | > 6 |  | O=C(NO)C1CCN(C(=O)c2ccccc2)C1 (centres undefined) |  |
| > 6 | 0.1 | Unstable | O=C(NO)C(Cc1ccc2ccccc2c1)C(=O)NCc1ccccc1 (centres undefined) | Drug metabolism (Liver carboxylesterase 1 [6]): Metabolite_Detected; Drug metabolism (Liver carboxylesterase 1 [7]): Metabolite_Detected |
| > 6 | 0.06 |  | O=C(CCC1CCCCC1)NO | Drug metabolism (Liver carboxylesterase 1 [6]): Metabolite_Detected; Drug metabolism (Liver carboxylesterase 1 [7]): Metabolite_Detected |
